ChEMBL document CHEMBL1759837, “Studies on chemical modification and biology of a natural product, gambogic acid (III): determination of the essential pharmacophore for biological activity” (Eur J Med Chem, 2011)
The source made the active and inactive calls. No cut-off for these calls is given here.

Key:
[1] = system: Heps hepatoma (Mus musculus); assay: Antitumor activity against murine Heps hepatoma cells transplanted in Kunming mouse assessed as tumor growth inhibition at 12.5 mg/kg, iv administered 24 hrs after tumor implantation one dose per two day for total of four treatment measured after 24 hrs last postdose relative to control
HepG2 [2] = assay: Induction of apoptosis in human HepG2 cells assessed as pre-necrotic cells at 1 uM after 24 hrs using annexin V-propidium iodide staining by flow cytometry (reference value: 0.5%); type: functional
HepG2 [3] = assay: Induction of apoptosis in human HepG2 cells assessed as bright condensed chromatin in nuclei at 1 uM after 24 hrs by fluorescence microscopy
HepG2 [4] = assay: Induction of apoptosis in human HepG2 cells assessed as decrease in pro-caspase-3 expression at 2 uM after 24 hrs by Western blot analysis; type: functional, cell-based
Summary of the method: (§1)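 HepG2 cells treated 24 h at 1, 2 or 4 µM. Lysed in Tris-Cl pH 6.8 buffer containing SDS, glycerol, β-mercaptoethanol, PMSF and aprotinin; cleared at 12 000 × g, 15 min, 4 °C. Protein measured by BCA. Samples run on 15% SDS-PAGE, transferred to PVDF, probed overnight at 4 °C with primary antibodies against bcl-2, bax and pro-caspase-3, then IRDye 800 secondary 1 h at 37 °C.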

HepG2 [5] = assay: Induction of apoptosis in human HepG2 cells assessed as cell distortion at 4 uM after 24 hrs using by inverted light microscopy; type: functional, cell-based
Summary of the method: (§2)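 HepG2 cells seeded at 1 × 10⁵ cells/well and treated 24 h at 1, 2 or 4 µM. Living cells first viewed under inverted light microscope (×200). Cells then fixed 20 min in 4% paraformaldehyde, stained 10 min with DAPI (1 mg/ml) and examined by fluorescence microscopy (×400, 340 nm excitation) for nuclear changes and apoptotic bodies.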

HepG2 [6] = assay: Induction of apoptosis in human HepG2 cells assessed as late apoptotic cells at 2 uM after 24 hrs using annexin V-propidium iodide staining by flow cytometry (reference value: 3.4%); type: functional
HepG2 [7] = assay: Induction of apoptosis in human HepG2 cells assessed as activation of caspase 3 at 1 to 4 uM after 24 hrs by colorimetric assay relative to control; type: functional
Summary of the method: (§3)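 Kit colorimetric caspase-3 test. HepG2 cells treated at 1, 2 or 4 µM for 24 h at 37 °C, then lysed on ice 20 min and centrifuged. Supernatant containing 200 µg total protein incubated with Ac-DEVD-pNA 4 h at 37 °C; absorbance read at 405 nm. Fold activity = OD treated / OD control; mean ± SD, t-test.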

Mus musculus [8] = assay: Toxicity in Kunming mouse xenografted with human HepG2 cells assessed as change in body weight at 25 mg/kg, iv administered 24 hrs after tumor implantation one dose per two day for total of four treatment measured after 24 hrs last postdose (reference value: 20.20 +/- 1.14 g); type: organism-based; parameters: dose 25 mg/kg, route intravenous; conditions: in vivo
HepG2 [9] = assay: Induction of apoptosis in human HepG2 cells assessed as decrease in pro-caspase-3 expression at 4 uM after 24 hrs by Western blot analysis; type: functional, cell-based
Summary of the method: as §1

HepG2 [10] = assay: Induction of apoptosis in human HepG2 cells assessed as activation of caspase 3 after 24 hrs by colorimetric assay; type: functional, cell-based
Summary of the method: as §3

[11] = system: Heps hepatoma (Mus musculus); assay: Antitumor activity against murine Heps hepatoma cells transplanted in iv dosed Kunming mouse assessed as tumor growth inhibition administered 24 hrs after tumor implantation one dose per two day for total of four treatment measured after 24 hrs last postdose
HepG2 [12] = assay: Induction of apoptosis in human HepG2 cells assessed as cell membrane blebbing and shrinkage at 4 uM after 24 hrs using by inverted light microscopy; type: functional, cell-based
Summary of the method: as §2

Mus musculus [13] = assay: Toxicity in Kunming mouse xenografted with human HepG2 cells assessed as change in body weight at 50 mg/kg, iv administered 24 hrs after tumor implantation one dose per two day for total of four treatment measured after 24 hrs last postdose (reference value: 19.10 +/- 1.29 g); conditions: in vivo
HepG2 [14] = assay: Induction of apoptosis in human HepG2 cells assessed as late apoptotic cells at 1 uM after 24 hrs using annexin V-propidium iodide staining by flow cytometry (reference value: 3.4%); type: functional
HepG2 [15] = assay: Induction of apoptosis in human HepG2 cells assessed as decrease in bcl-2 expression at 1 uM after 24 hrs by Western blot analysis; type: functional, cell-based
Summary of the method: as §1

HepG2 [16] = assay: Induction of apoptosis in human HepG2 cells assessed as decrease in bcl-2 expression at 2 uM after 24 hrs by Western blot analysis; type: functional, cell-based
Summary of the method: as §1

HepG2 [17] = assay: Induction of apoptosis in human HepG2 cells assessed as large proportion of cell became round in shape at 4 uM after 24 hrs […] by inverted light microscopy; type: functional, cell-based
Summary of the method: as §2

SMMC-7721 = assay: Antiproliferative activity against human SMMC7721 cells after 24 hrs by MTT assay; type: functional, cell-based; conditions: SMMC-7721, 24 h
Summary of the method: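 Cells grown at 37 °C in humidified 5% CO2 with benzylpenicillin and streptomycin. Compounds came from 0.01 mol/L DMSO stocks and were tested at eight two-fold dilutions in triplicate, with medium-only controls, for 24 h. MTT absorbance was read at 570 nm. Survival = A_treatment/A_control × 100. IC50 is the concentration giving 50% viability inhibition, as the mean of two separate experiments.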

HepG2 [18] = assay: Cell cycle arrest in human HepG2 cells assessed as accumulation at G2/M phase at 1 uM after 24 hrs using propidium iodide by Flow cytometry; type: functional, cell-based
Summary of the method: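 HepG2 cells synchronised by 24 h serum starvation, then treated 24 h at 1, 2 or 4 µM. Cells fixed overnight in 70% ethanol at 4 °C and stained 15 min at 37 °C in the dark with hypotonic PI solution (0.1% sodium citrate, 0.1% Triton X-100, 0.05 mg/ml PI, 0.01 mg/ml RNase). DNA content measured by flow cytometry.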

HepG2 [19] = assay: Induction of apoptosis in human HepG2 cells assessed as nuclear condensation at 1 to 4 uM after 24 hrs using DAPI staining by fluorescent microscopy; type: functional, cell-based
Summary of the method: as §2

HepG2 [20] = assay: Induction of apoptosis in human HepG2 cells assessed as effect on bax protein expression at 4 uM after 24 hrs by Western blot analysis; type: functional, cell-based
Summary of the method: as §1

[21] = system: Heps hepatoma (Mus musculus); assay: Antitumor activity against murine Heps hepatoma cells transplanted in Kunming mouse assessed as tumor growth inhibition at 50 mg/kg, iv administered 24 hrs after tumor implantation one dose per two day for total of four treatment measured after 24 hrs last postdose relative to control
HepG2 [22] = assay: Antiproliferative activity against human HepG2 cells after 24 hrs by MTT assay; type: functional, cell-based; conditions: HepG2, 24 h
Summary of the method: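 Tetrazolium MTT viability test; cells exposed to compound 24 h, absorbance read at 570 nm. Survival ratio = A treated / A control × 100%; IC50 is the concentration giving 50% loss of viability. Eight concentrations in two-fold dilutions, triplicate wells, mean of two separate experiments. Compounds dissolved in DMSO (0.01 mol/L stock); control wells received medium only.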

IC50 (SMMC-7721): 8.06 µM
IC50 (HepG2 [22]): 2.37 µM
Compound: CC(C)=CCC12OC(C)(C)C3CC(C=C4C(=O)c5c(O)cccc5OC431)C2=O (stereo not drawn)
inhibition in vivo at 12.5 mg/kg [1]: 14.9%
Activity (HepG2 [2]): 0.8%
Activity (HepG2 [3]): Active
Activity (HepG2 [4]): Active
Activity (HepG2 [5]): Active
Activity (HepG2 [6]): 8.1%
fold change (FC) (HepG2 [7]): 3
Activity (Mus musculus [8]): 29.4 g
Activity (HepG2 [9]): Active
Activity (HepG2 [10]): Dose-dependent effect
inhibition [11]: Dose-dependent effect
Activity (HepG2 [12]): Active
Activity (Mus musculus [13]): 24.7 g
Activity (HepG2 [14]): 4.8%
Activity (HepG2 [15]): Active
Activity (HepG2 [16]): Active
Activity (HepG2 [17]): Active
Activity (HepG2 [18]): Active
Activity (HepG2 [19]): Active
Activity (HepG2 [20]): inactive
inhibition in vivo at 50 mg/kg [21]: 49.2%
